# In the library only some 1.5% were active in any assay of this set; here they are far more common.
# CCR6 antag: CCR6 (human) receptor antagonism; P51684; CHO-K1 CCR6 PathHunter beta-arrestin, luminescence, CCL20-stimulated; inhibition, % at 20 µM; actives 0.49% (n = 340,000); AID 493098;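 active means compounds whose inhibition of the agonist-driven luminescence signal at 20 µM reaches about 50%, limit read from the data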;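 further: cells stimulated with CCL20 at 14 nM final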
# APJ antag: antagonists of human APJ apelin receptor; P35414; CHO-K1 APJ beta-arrestin complementation, luminescence; inhibition, % at 20 µM; actives 0.32% (n = 330,000);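 active means inhibition above about 40% at 20 µM, limit read from the data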;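 further: cells challenged with 10 nM apelin-13 agonist together with compound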
# APJ ag: agonists of human APJ apelin receptor; CHO-K1 APJ PathHunter beta-arrestin, luminescence; 0% DMSO wells, 100% apelin; activation, % at 20 µM; AID 2520; P35414; actives 0.11% (n = 330,000);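 active means activation more than six SD over the plate average, tested at 20 µM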
#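 Assay system: engineered CHO-K1 APJ arrestin reporter cells; Amount: 1000 CHO-K1 reporter cells seeded per well; Dosing: one dose, 20 µM compound, 1% DMSO; Times: compound stimulation 90 min at 25 °C, detection 60 min; Measured by: luminescent beta-gal fragment complementation, chemiluminescent substrate; Read-out: APJ–arrestin association signal; Controls: DMSO vs Apelin-13 10 nM.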
# EBI2 block: blocks human EBI2 receptor beta-arrestin signaling. EBI2 beta-arrestin recruitment, luminescence, 7a,25-OHC stimulated. AID 651636. actives 0.81% (n = 360,000). P32249. inhibition, % at 5 µM; in the data active means inhibition above about 38%;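 further: enzyme fragment complementation signal reports receptor beta-arrestin coupling in cells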
# Target sequence (P32249 whole entry, looked up, the tested form may be a part): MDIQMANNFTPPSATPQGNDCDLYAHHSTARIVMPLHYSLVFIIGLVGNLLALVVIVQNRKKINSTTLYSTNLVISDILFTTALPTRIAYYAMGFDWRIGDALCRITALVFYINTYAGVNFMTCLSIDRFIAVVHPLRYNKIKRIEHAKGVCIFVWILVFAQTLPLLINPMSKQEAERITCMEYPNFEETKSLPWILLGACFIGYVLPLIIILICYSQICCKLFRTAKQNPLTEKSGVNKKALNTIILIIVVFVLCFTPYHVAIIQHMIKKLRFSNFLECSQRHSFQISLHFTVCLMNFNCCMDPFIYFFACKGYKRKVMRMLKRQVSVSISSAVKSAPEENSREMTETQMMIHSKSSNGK
# CXCR6 block: blocks human CXCR6 beta-arrestin recruitment. O00574. CHO-K1 PathHunter CXCR6 beta-arrestin, luminescence. inhibition, % at 20 µM. actives 0.36% (n = 360,000). AID 602244; in the data active means inhibition above about 34%, passing the limit was not always enough;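 further: antagonist mode with CXCL16 agonist at 10 nM final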
# Hits are given with their value; – = inactive; · = not tested or not shown; ! = repeats disagree.
SMILES,CCR6 antag,APJ antag,APJ ag,EBI2 block,CXCR6 block
O=C(Nc1ccc(Nc2ccccc2)cc1)c1ccc(Cl)cc1,–,–,–,–,–
COc1ccc(S(=O)(=O)N(C)C)cc1NC(=O)c1ccc(OCC2CCCO2)cc1 (stereo not drawn),·,·,·,–,–
OC[C@@H]1CN(Cc2ccc3c(c2)OCO3)C[C@H](n2cnc3c(NC4CC4)ncnc32)O1,·,·,·,–,–
Cn1cc(-c2ccccc2C(N)=O)c(=O)c2cc(Cl)ccc21,–,–,–,–,–
Cc1cc(Cl)c(S(=O)(=O)NC2CCCC2)cc1OCC(=O)NC1CCCCC1,–,–,–,45,–
COc1ccc2c(c1)C(CC(C)=O)N(c1ccc(-c3cccs3)cc1)C(c1ccsc1)=C2 (stereo not drawn),·,·,·,–,–
O=[N+]([O-])c1ccc(N=Nc2c(Cl)cc(O)cc2Cl)cc1,74,·,·,–,44
CC1=C(C)/C(=N\OS(=O)(=O)c2ccc(C)cc2)C=CC1=O,76.3,·,·,–,54.6
CC1C(c2ccccc2)N(C)C(c2ccccc2)C(C)C1(O)C#Cc1ccccc1 (stereo not drawn),50,–,–,–,–
Cc1cc(C)cc(OCC(=O)OCC(=O)Nc2c(C)n(C)n(-c3ccccc3)c2=O)c1,–,–,–,–,–
Cc1ccc(-c2nn3c(-c4ccco4)nnc3c3ccccc23)cc1S(=O)(=O)NCC1CCCO1 (stereo not drawn),51,–,–,–,–
COc1ccc(NC(=O)N2CCN(c3nc(-c4cccc(OC)c4)cs3)CC2)cc1,–,–,–,–,–
O=C1C2C(C(=O)N1/N=C/c1cc(Br)cc([N+](=O)[O-])c1O)C1C=CC2C12CC2 (stereo not drawn),52,–,–,–,–
CCN(CC)c1ccc(N=C2C(=O)Nc3ccccc32)cc1,–,–,–,–,–
Cc1ccc(S(=O)(=O)N2CCN(Cc3nc4ccccc4[nH]3)CC2)cc1C,–,–,–,–,–
Cc1c(N=NC2=C(O)CCCC2=O)c(=O)n(-c2ccccc2)n1C,70,–,–,–,49
COc1ccc(C(O)c2ncc(-c3cccc4ccccc34)[nH]2)cc1F (stereo not drawn),·,·,·,–,–
CC(=O)N1N=C(c2cccc([N+](=O)[O-])c2)OC1c1ccccc1Cl (stereo not drawn),50,–,–,–,–
O=C1C=CC(=O)N1c1cccc(-c2ccccc2)c1,76,–,–,–,72
COc1ccc(C(=O)/C=C/C(=O)N(CC(=O)NC2CCCCC2)Cc2ccccc2)c(O)c1,97,·,·,–,71
O=C(NCCc1c[nH]c2ccccc12)C(=O)NCC(c1ccco1)N1CCN(c2ccccc2F)CC1 (stereo not drawn),–,–,–,58,–
CC(C)CC1NC(=O)c2cccnc2-n2c1nc1ccccc1c2=O (stereo not drawn),·,·,·,–,–
Cc1cc(C)c2c(CN3CCCCCCC3)cc(=O)oc2c1,·,·,·,–,–
Cc1ccnc(NC(=O)CNC(=O)c2sc3ccccc3c2Cl)c1,–,–,–,–,–
Cn1cc(C2=C(c3ccc(Cl)cc3Cl)C(=O)NC2=O)c2ccccc21,–,–,–,49,–
SMILES,CCR6 antag,APJ antag,APJ ag,EBI2 block,CXCR6 block
COc1cc(/C=N/NC(=O)C(Cc2c[nH]c3ccccc23)NC(=O)OCc2ccccc2)cc([N+](=O)[O-])c1O (stereo not drawn),–,·,·,–,–
COc1cccc(-c2oc3c(c2C#CC2(N)CCCCC2)C(O)CCC3)c1 (stereo not drawn),·,·,·,–,–
COC(=O)CSc1nc(N)c2c3c(sc2n1)C(c1ccccc1)SC(c1ccccc1)C3 (stereo not drawn),–,–,–,55,–
CC(CCc1ccccc1)NC(=S)NC(=O)c1ccco1 (stereo not drawn),–,–,–,–,–
COc1ccc(C2CCCN2C(=O)Nc2ccc(C)c(C)c2)cc1OC (stereo not drawn),–,–,–,51,–
CCN(CC)c1ccc(/C=C2\C(=O)N(c3nnc(C)c(=O)[nH]3)N=C2C)cc1,–,–,–,63,–
COc1cc2c(cc1OC)C(c1ccc(-c3cc(Cl)ccc3Cl)o1)=NCC2,–,–,–,62,–
COc1ccc(C(=O)c2sc3nc(-c4ccccc4)ccc3c2N)cc1,–,–,–,–,–
CCOc1ccc(N=C2C(=O)N(CN3CCOCC3)c3ccccc32)cc1,59,–,–,–,–
CNC(=S)N1N=C(c2ccc(C)cc2)CC1c1ccc(N(C)C)cc1 (stereo not drawn),–,–,–,87,–
C=CCOc1ccccc1C(=O)/C=C1/C(=O)Nc2ccccc21,–,–,–,53,–
Cc1c(Cl)cccc1NC(=S)NCc1ccc(F)cc1,–,–,–,–,–
Cc1cccc2c1NC(=O)C21N2CCCC2C(C(=O)c2ccc3ccccc3c2)C12C(=O)Nc1ccccc12 (stereo not drawn),–,–,–,·,·
Cc1ccc(Nc2ccc(N3CCN(c4ccc([N+](=O)[O-])cc4)CC3)nn2)cc1,–,–,–,–,–
COc1cc(/C=C2\SC(c3ccccc3)=NC2=O)cc(Cl)c1O,74,·,·,–,–
O=C1C=C(O)CC(c2ccc(Cl)cc2)C1 (stereo not drawn),–,–,–,–,–
CCOC(=O)[C@]12CCCC=C1N(CCc1ccc(OC)c(OC)c1)C(=O)[C@H](CC(=O)N1CCCCC1)C2,·,·,·,–,·
CC(C)(C)c1ccc(OCC(=O)NNC(=S)NC(=O)c2ccco2)c(Br)c1,55.6,–,–,–,–
O=C1CN(C(=O)CNC(=O)c2ccc(Cl)cc2Cl)CCN1,–,–,–,–,–
CC(C)(Oc1ccc(F)cc1)C(=O)OCC(=O)c1ccc(S(C)(=O)=O)cc1,51.7,–,–,–,–
COC(=O)c1cccc(NC(=O)Nc2ccc(Cl)cc2Cl)c1,–,–,–,–,–
Nc1nc(-c2ccccc2)c(N=Nc2ccccc2Cl)s1,62,–,–,–,57
CCOc1cc(C=C(C(=O)OC)C(=O)OC)ccc1OCc1ccc([N+](=O)[O-])cc1,–,–,–,59,–
Cc1[nH]c2ccccc2c1C(C#N)(C#N)C1C(=O)c2ccccc2C1=O,–,–,–,–,43
Cc1c(CCOC(=O)C2C3CC4CC(C3)CC2C4)sc[n+]1CC(=O)c1ccc(Br)cc1 (stereo not drawn),53.5!,–,–,–,–
N#C/C(C(=O)Nc1ccc(Cl)cc1)=C(/S)Nc1ccccc1,–,–,–,56.7,–
O=C(c1cccc(C(F)(F)F)c1)C1CCCN(C(=O)CCn2cnnn2)C1 (stereo not drawn),–,–,–,–,–
Nc1nc(-c2ccccc2)c(N=Nc2cccc3ccccc23)s1,55,–,–,–,43
CN1CCN(C(=O)/C=C/c2ccc([N+](=O)[O-])cc2)CC1,–,–,–,–,–
COC(=O)c1ccccc1NC1=C/C(=N\S(=O)(=O)c2ccc(C(=O)O)cc2)c2ccccc2C1=O,55.0,–,–,–,–
